ChEMBL document CHEMBL1141351, “Inhibitors of osteoclast differentiation from Cephalotaxus koreana” (J Nat Prod, 2007)

What was measured:
[1] = tested on: Osteoclast; assay: Inhibition of ICR mouse osteoclast differentiation at 1.0 ug/mL; assay type: functional
Outline: (§1)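 Co-culture of bone marrow cells (femora, 6-week-old ddY mice; 2.5×10^5 cells/cm²) with calvarial osteoblastic cells (newborn ICR mice, collagenase digestion; 4 × 10⁴ cells/cm²) in α-MEM/10% FBS with 1,25(OH)₂D₃ (1 × 10⁻⁸ M) and dexamethasone (1 × 10⁻⁷ M). DMSO stocks (2 mg/mL) were filter-sterilized and added at 0.1 or 1.0 μg/mL. Medium was changed every 2 days. On day 6, cells were formaldehyde-fixed and TRAP-stained. TRAP(+) multinucleated cells with >6–7 nuclei were counted. Results are % inhibition versus control, as mean ± SD of three replicates, with Student's t-test.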

[2] = tested on: Osteoclast; assay: Inhibition of ICR mouse osteoclast differentiation at 0.1 ug/mL; assay type: functional; outline: as §1
[3] = tested on: Osteoclast; assay: Induction of mouse osteoclast apoptosis; assay type: functional, cell-based

## CC(=O)OC[C@H]1O[C@@H](Oc2c(-c3ccc(O)c(O)c3)oc3cc(O)cc(O)c3c2=O)[C@H](O)[C@@H](O)[C@@H]1O
[1]
  inhibition at 1 µg/mL: 65%
[2]
  inhibition at 0.1 µg/mL: 51%

## COc1ccc(-c2oc3cc(O)cc(O)c3c(=O)c2O[C@@H]2O[C@H](CO[C@@H]3O[C@H](C)[C@@H](O)[C@H](O)[C@@H]3O)[C@@H](O)[C@H](O)[C@H]2O)cc1O
[1]
  inhibition at 1 µg/mL: 63%
[2]
  inhibition at 0.1 µg/mL: 40%

## O=c1c(O)c(-c2ccc(O)c(O)c2)oc2cc(O)cc(O)c12 [QUERCETIN]
[3]
  IC50: 5.3 µM

## C[C@H]1O[C@@H](OC[C@H]2O[C@@H](Oc3c(-c4ccc(O)cc4)oc4cc(O)cc(O)c4c3=O)[C@H](O)[C@@H](O)[C@@H]2O)[C@@H](O)[C@@H](O)[C@@H]1O
[1]
  inhibition at 1 µg/mL: 85%
[2]
  inhibition at 0.1 µg/mL: 68%

## O=c1cc(-c2ccc(O)cc2)oc2c(O)c(O)cc(O[C@@H]3O[C@H](CO)[C@@H](O)[C@H](O)[C@H]3O)c12
[1]
  inhibition at 1 µg/mL: 86%
[2]
  inhibition at 0.1 µg/mL: 63%

## O=c1c(O)c(-c2ccc(O)cc2)oc2cc(O)cc(O)c12 [KAEMPFEROL]
[3]
  IC50: 1.6 µM

## C[C@@H]1O[C@@H](Oc2c(-c3ccc(O)c(O)c3)oc3cc(O)cc(O)c3c2=O)[C@H](O)[C@H](O)[C@H]1O [QUERCITRIN]
[1]
  inhibition at 1 µg/mL: 67%
[2]
  inhibition at 0.1 µg/mL: 56%

## O=c1cc(-c2ccc(O)cc2)oc2cc(O)cc(O)c12 [APIGENIN]
[1]
  inhibition at 1 µg/mL: 65%
[2]
  inhibition at 0.1 µg/mL: 45%
